Source: ChEMBL document CHEMBL1157096, “Bioactive metabolites from cultures of basidiomycete Favolaschia tonkinensis” (J Nat Prod, 2010)
≈ marks a conversion by molar mass, not a printed value.

Key:
[1] = test system: Plasmodium falciparum; test: Antimalarial activity against Plasmodium falciparum K1 assessed as [G-3H]hypoxanthine uptake after 24 hrs by scintillation counting; assay type: functional, organism-based; conditions: K1, 24 h
Outline: (§1)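 Plasmodium falciparum strain K1 tested by microculture radioisotope technique, with IC50 in µg/mL.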

[2] = test system: Candida albicans; test: Antifungal activity against Candida albicans; assay type: functional, organism-based
Outline: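 Candida albicans tested by resazurin microplate assay, with IC50 in µg/mL.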

[3] = test system: KB; test: Cytotoxicity against human KB cells by resazurin microplate assay; assay type: functional, cell-based
Outline: (§2)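 Resazurin microplate assay on KB (oral human epidermoid carcinoma), MCF-7 (human breast cancer) and NCI-H187 (human small-cell lung cancer) cells, with IC50 in µg/mL.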

[4] = test system: MCF7; test: Cytotoxicity against human MCF7 cells by resazurin microplate assay; assay type: functional, cell-based; outline: as §2
[5] = test system: NCI-H187; test: Cytotoxicity against human NCI-H187 cells by resazurin microplate assay; assay type: functional, cell-based; outline: as §2
[6] = test system: Vero; test: Cytotoxicity against african green monkey Vero cells by green fluorescent protein assay; assay type: cell-based; conditions: Chlorocebus sabaeus
Outline: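 Vero (African green monkey kidney fibroblast) cytotoxicity measured by green fluorescent protein (GFP)-based method.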

[7] = test system: Plasmodium falciparum; test: Antimalarial activity against Plasmodium falciparum K1; assay type: functional, organism-based; outline: as §1

SMILES | IC50 [1] | IC50 [2] | IC50 [3] | IC50 [4] | IC50 [5] | IC50 [6] | IC50 [7]
NC(=O)c1ccc2c(c1)C=C/C(=C\Cl)CO2 | > 10 µg/mL | > 50 µg/mL | 12.1 µg/mL (≈ 51.6 µM) | > 50 µg/mL | > 50 µg/mL | > 50 µg/mL | –
C[C@H]1[C@@H](O)O[C@@H]2O[C@@]3(C)CC[C@H]4[C@H](C)CC[C@@H]1[C@@]24OO3 [ARTENIMOL] | 0.0011 µg/mL (≈ 0.00387 µM) | – | – | – | – | – | –
C[C@@H]1[C@H](O)[C@@H](C)/C=C/C=C/C=C/C=C/C=C/C=C/C=C/[C@H](O[C@@H]2O[C@H](C)[C@@H](O)[C@H](N)[C@@H]2O)C[C@@H]2O[C@](O)(C[C@@H](O)C[C@@H](O)[C@H](O)CC[C@@H](O)C[C@@H](O)CC(=O)O[C@H]1C)C[C@H](O)[C@H]2C(=O)O [AMPHOTERICIN B] | – | 0.07 µg/mL (≈ 0.0758 µM) | – | – | – | – | –
CO/C=C(/C(=O)OC)[C@H](C)[C@H](/C=C/c1ccccc1)OC | – | 0.76 µg/mL (≈ 2.62 µM) | 5.48 µg/mL (≈ 18.9 µM) | > 50 µg/mL | 15.1 µg/mL (≈ 52 µM) | 39.2 µg/mL (≈ 135 µM) | 3 µg/mL (≈ 10.3 µM)
CO/C=C(/C(=O)OC)[C@H](C)[C@H](/C=C/c1ccc(Cl)c(OC)c1)OC [(-)-OUDEMANSIN B] | – | 0.89 µg/mL (≈ 2.51 µM) | 0.73 µg/mL (≈ 2.06 µM) | 27.8 µg/mL (≈ 78.5 µM) | 0.02 µg/mL (≈ 0.0564 µM) | 14.3 µg/mL (≈ 40.2 µM) | 0.4 µg/mL (≈ 1.13 µM)
O=C(O)c1ccc2c(c1)C=C/C(=C\Cl)CO2 | > 10 µg/mL | > 50 µg/mL | 0.78 µg/mL (≈ 3.3 µM) | > 50 µg/mL | 11.7 µg/mL (≈ 49.3 µM) | > 50 µg/mL | –
CO\C=C(C(=O)OC)/C(C)=C(\C=C\c1ccc2c(c1)OC(C)(C)[C@@H](OCC=C(C)C)CO2)OC | 0.03 µg/mL (≈ 0.0635 µM) | 0.5 µg/mL (≈ 1.06 µM) | 14.3 µg/mL (≈ 30.3 µM) | 15.4 µg/mL (≈ 32.6 µM) | 0.36 µg/mL (≈ 0.762 µM) | 24 µg/mL (≈ 50.7 µM) | –
Cc1c2ccncc2c(C)c2c1[nH]c1ccccc12 [ELLIPTECINE] | – | – | 0.45 µg/mL (≈ 1.83 µM) | – | 0.68 µg/mL (≈ 2.76 µM) | 1.18 µg/mL (≈ 4.79 µM) | –
COc1cccc2c1C(=O)c1c(O)c3c(c(O)c1C2=O)C[C@@](O)(C(=O)CO)C[C@@H]3O[C@H]1C[C@H](N)[C@H](O)[C@H](C)O1 [DOXORUBICIN] | – | – | 0.25 µg/mL (≈ 0.46 µM) | 0.57 µg/mL (≈ 1.05 µM) | 0.04 µg/mL (≈ 0.0736 µM) | – | –
CO\C=C(C(=O)OC)/C(C)=C(\C=C\c1ccccc1)OC [9-METHOXYSTROBILURIN A] | 0.39 µg/mL (≈ 1.35 µM) | 0.06 µg/mL (≈ 0.208 µM) | 1.39 µg/mL (≈ 4.82 µM) | 12.4 µg/mL (≈ 43.1 µM) | 1.57 µg/mL (≈ 5.44 µM) | 21.3 µg/mL (≈ 73.8 µM) | –
CO\C=C(C(=O)OC)/C(C)=C(\C=C\c1ccc(Cl)c(OC)c1)OC [9-METHOXYSTROBILURIN B] | 0.3 µg/mL (≈ 0.85 µM) | 0.22 µg/mL (≈ 0.624 µM) | 5.45 µg/mL (≈ 15.4 µM) | 4.86 µg/mL (≈ 13.8 µM) | 0.4 µg/mL (≈ 1.13 µM) | 7.91 µg/mL (≈ 22.4 µM) | –
